# Reference: publication PMC9214057 (Acta Pharmaceutica Sinica. B, 2022)
# Residues, ends and D or L forms follow the SMILES beside them. *: point of attachment. Cbz = O=C(OCc1ccccc1)*
# Tests used:
# [1] = system: PD-1/NFAT reporter-Jurkat cells; test: PD-L1 cell-based assay
# [2] = system: B16F10 tumor; details: 60 mg/kg; cited from earlier work
# [3] = system: human SCC-3 tumor; details: 20 mg/kg; cited from earlier work
# [4] = system: hPD-L1 MC38 cells; test: PD-L1 expression and localisation by Western blotting / immunofluorescence; format: cell-based, mouse; details: 24 h
# Procedure, shortened: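 hPD-L1 MC38 cells were exposed for 24 h. For immunofluorescence, cells on glass-bottom dishes were treated at 1 and 10 μmol/L, fixed, permeabilized, stained overnight with anti-PD-L1, then Alexa Fluor 488 secondary with DAPI, and imaged by confocal microscopy. For Western blotting, whole cells were treated at 0.1–10 μmol/L. Per lane, 60 μg protein was run on 10% SDS-PAGE and transferred to nitrocellulose. Primary antibody was 1:1000 overnight at 4 °C; β-actin or Na/K-ATPase served as loading control. Bands were quantified by densitometry.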
# [5] = system: PD-L1; details: cited from earlier work
smiles,measurement,setting,value
COc1nc(OCc2cccc(-c3ccccc3)c2C)ccc1CNCCNC(C)=O [BMS202],concentration required in the T cell activation assay,[1],more than 10 μmol/L
same,inhibition rate in B16F10 tumor,[2],50.1%
same,inhibition rate in humanized mouse-transplanted human SCC-3 tumor,[3],41%
CCN(CC)CCCC(C)Nc1ccnc2cc(Cl)ccc12 (stereo not drawn) [chloroquine],PD-L1 protein expression / distribution,[4],increased
C[C@@H](O)[C@H](NC(=O)N[C@@H](CC(N)=O)c1nc([C@@H](N)CO)no1)C(=O)O [CA-170],direct binding to PD-L1,[5],no direct binding
CC(C)C[C@@H](C=O)NC(=O)[C@H](CC(C)C)NC(=O)[C@H](CC(C)C)NC(=O)OCc1ccccc1 [MG132] (Cbz-Leu-Leu-Leu-aldehyde),PD-L1 protein expression / distribution,[4],increased
